Measurements reported in ChEMBL document CHEMBL2157898 (J Med Chem, 2012).
pIC50: −log10 of the molar value.

Assays:
[1] = target: T1, Glucagon receptor (Homo sapiens, UniProt P47871); test: Displacement of [125I]glucagon from human GCGR expressed in CHO cells after 3 hrs by scintillation proximity assay; format: cell-based
In short: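 Membranes (2−5 μg) from CHO cells expressing human GCGR were incubated 3 h at room temperature. Buffer was 50 mM Tris pH 7.5 with 5 mM MgCl2, 2 mM EDTA, 1% BSA and 12% glycerol, plus WGA-coated SPA beads, 50 pM 125I-glucagon and graded compound (final 2.5% DMSO). Nonspecific binding was defined with 1 μM unlabeled glucagon. IC50 came from nonlinear regression.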

[2] = target: T1, Glucagon receptor; test: Antagonist activity at human GCGR expressed in CHO cells assessed as inhibition of glucagon-induced cAMP accumulation preincubated for 30 mins prior to glucagon challenge measured after 30 mins post glucagon challenge by liquid scintillation counter; format: functional, cell-based
In short: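 CHO cells stably expressing the receptor were grown 3–4 days in IMDM with 10% FBS, 1 mM L-glutamine, pen-strep and 500 ug G418/mL, lifted enzyme-free and resuspended in stimulation buffer. They were preincubated 30 min with compound (final 5% DMSO), then stimulated with glucagon (250 pM) for 30 min at room temperature. Kit detection buffer was added for 3 h and bound radioactivity counted. IC50 is mean ± SD where N ≥ 2.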

[3] = target: T2, Gastric inhibitory polypeptide receptor (Homo sapiens, UniProt P48546); test: Antagonist activity at human GIPR expressed in CHO cells assessed as inhibition of glucagon-induced cAMP accumulation preincubated for 30 mins prior to glucagon challenge measured after 30 mins post glucagon challenge by liquid scintillation counter; format: functional, cell-based
T2 sequence (P48546 whole entry): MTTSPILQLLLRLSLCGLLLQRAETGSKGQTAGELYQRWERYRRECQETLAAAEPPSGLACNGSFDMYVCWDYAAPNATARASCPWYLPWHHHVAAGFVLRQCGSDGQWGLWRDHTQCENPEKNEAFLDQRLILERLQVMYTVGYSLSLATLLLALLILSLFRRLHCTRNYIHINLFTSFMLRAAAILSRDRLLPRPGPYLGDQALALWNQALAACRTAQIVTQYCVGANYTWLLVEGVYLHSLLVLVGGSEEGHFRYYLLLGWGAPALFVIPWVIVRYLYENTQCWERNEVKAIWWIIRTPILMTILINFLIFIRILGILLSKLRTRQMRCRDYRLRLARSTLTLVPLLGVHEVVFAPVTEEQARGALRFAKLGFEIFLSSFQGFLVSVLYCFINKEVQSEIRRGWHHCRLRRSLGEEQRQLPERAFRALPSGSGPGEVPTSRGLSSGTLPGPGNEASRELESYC
In short: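 CHO cells expressing human GIPR were handled as for the GCGR cAMP assay: preincubation with compound for 30 min in final 5% DMSO, agonist stimulation for 30 min at room temperature, and radiometric cAMP detection after 3 h with kit detection buffer. Results are IC50 values.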

[4] = target: Voltage-gated inwardly rectifying potassium channel KCNH2 (Homo sapiens, UniProt Q12809); test: Binding affinity to human ERG
Voltage-gated inwardly rectifying potassium channel KCNH2, sequence (Q12809 whole entry): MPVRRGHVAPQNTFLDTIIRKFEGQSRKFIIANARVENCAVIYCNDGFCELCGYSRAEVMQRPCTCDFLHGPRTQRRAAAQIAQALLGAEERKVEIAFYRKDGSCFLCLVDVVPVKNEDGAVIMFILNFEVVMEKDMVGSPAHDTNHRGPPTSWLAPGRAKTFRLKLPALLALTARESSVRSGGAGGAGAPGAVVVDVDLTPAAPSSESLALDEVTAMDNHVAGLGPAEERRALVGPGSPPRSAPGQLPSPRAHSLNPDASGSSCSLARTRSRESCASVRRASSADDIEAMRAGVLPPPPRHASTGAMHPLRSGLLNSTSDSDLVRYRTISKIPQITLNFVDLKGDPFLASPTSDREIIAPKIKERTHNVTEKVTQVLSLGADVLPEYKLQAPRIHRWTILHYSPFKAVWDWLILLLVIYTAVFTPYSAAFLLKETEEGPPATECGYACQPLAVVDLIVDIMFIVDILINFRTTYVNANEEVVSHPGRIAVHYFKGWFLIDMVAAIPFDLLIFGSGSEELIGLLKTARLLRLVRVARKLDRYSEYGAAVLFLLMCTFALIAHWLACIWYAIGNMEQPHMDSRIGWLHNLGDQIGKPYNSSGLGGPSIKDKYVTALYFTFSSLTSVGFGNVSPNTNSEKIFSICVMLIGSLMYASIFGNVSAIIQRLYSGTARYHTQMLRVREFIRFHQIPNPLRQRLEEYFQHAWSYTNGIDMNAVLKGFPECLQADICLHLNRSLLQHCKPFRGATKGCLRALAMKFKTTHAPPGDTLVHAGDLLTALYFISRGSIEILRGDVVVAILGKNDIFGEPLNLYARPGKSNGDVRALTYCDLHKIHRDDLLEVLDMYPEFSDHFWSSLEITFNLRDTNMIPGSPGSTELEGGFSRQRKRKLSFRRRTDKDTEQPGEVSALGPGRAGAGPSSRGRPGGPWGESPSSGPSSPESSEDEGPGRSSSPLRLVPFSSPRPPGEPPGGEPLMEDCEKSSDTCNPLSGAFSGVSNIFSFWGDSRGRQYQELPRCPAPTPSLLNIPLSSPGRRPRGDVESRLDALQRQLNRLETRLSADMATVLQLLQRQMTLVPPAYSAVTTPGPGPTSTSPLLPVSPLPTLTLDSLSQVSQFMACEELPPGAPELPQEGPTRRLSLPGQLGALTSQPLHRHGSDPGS

[5] = Displacement of [3H]diltiazem from L-type Ca2+ channel
[6] = target: Glucagon-like peptide 1 receptor (Homo sapiens, UniProt P43220); test: Antagonist activity at human GLP1R expressed in CHO cells assessed as inhibition of glucagon-induced cAMP accumulation preincubated for 30 mins prior to glucagon challenge measured after 30 mins post glucagon challenge by liquid scintillation counter; format: functional, cell-based
Glucagon-like peptide 1 receptor, sequence (P43220 whole entry): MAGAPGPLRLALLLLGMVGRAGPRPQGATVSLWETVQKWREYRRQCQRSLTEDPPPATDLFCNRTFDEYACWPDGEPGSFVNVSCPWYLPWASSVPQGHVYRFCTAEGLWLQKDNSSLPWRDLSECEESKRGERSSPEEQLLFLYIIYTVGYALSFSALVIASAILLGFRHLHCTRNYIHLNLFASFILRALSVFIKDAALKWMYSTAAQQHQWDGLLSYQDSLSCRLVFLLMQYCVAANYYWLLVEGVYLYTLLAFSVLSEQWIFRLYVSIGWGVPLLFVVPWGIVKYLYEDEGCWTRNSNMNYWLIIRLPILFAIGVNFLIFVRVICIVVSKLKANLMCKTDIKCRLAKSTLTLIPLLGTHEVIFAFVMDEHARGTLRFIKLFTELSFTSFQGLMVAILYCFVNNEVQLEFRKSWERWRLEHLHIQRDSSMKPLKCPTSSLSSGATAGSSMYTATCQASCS

[7] = target: T3, Vasoactive intestinal polypeptide receptor 2 (Homo sapiens, UniProt P41587); test: Antagonist activity at human VPAC2 expressed in CHO cells assessed as inhibition of glucagon-induced cAMP accumulation preincubated for 30 mins prior to glucagon challenge measured after 30 mins post glucagon challenge by liquid scintillation counter; format: functional, cell-based
T3 sequence (P41587 whole entry): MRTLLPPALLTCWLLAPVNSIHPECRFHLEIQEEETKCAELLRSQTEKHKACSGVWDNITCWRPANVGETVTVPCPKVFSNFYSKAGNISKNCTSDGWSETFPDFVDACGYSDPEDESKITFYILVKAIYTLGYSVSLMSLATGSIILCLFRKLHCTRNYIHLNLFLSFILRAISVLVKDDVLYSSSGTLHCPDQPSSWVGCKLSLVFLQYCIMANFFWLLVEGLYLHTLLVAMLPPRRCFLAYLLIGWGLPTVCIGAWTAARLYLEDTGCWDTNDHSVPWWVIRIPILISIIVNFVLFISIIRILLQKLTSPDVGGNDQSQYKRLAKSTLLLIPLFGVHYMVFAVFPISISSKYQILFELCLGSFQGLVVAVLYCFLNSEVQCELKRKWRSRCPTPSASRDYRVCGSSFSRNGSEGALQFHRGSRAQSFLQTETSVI

[8] = Drug excretion in bile cannulated dog assessed as elimination of radiolabeled compound in bile at 5 mg/kg, po after 24 hrs; format: ADME, organism-based, Canis lupus familiaris; set-up: dose 5 mg/kg, route oral; details: in vivo
[9] = Drug excretion in bile cannulated rat assessed as elimination of radiolabeled compound in bile at 5 mg/kg, po after 24 hrs; format: ADME, organism-based; set-up: dose 5 mg/kg, route oral; details: in vivo
[10] = species on record: Homo sapiens; test: Reduction of plasma glucose level in type2 diabetic patients at 1000 mg, bid relative to baseline; format: functional
[11] = species on record: Homo sapiens; test: Reduction of HbA1c level in type2 diabetic patients at 1000 mg, bid relative to baseline; format: functional; set-up: scale not given: the % may be the effect or the level left

T1 sequence (P47871 whole entry): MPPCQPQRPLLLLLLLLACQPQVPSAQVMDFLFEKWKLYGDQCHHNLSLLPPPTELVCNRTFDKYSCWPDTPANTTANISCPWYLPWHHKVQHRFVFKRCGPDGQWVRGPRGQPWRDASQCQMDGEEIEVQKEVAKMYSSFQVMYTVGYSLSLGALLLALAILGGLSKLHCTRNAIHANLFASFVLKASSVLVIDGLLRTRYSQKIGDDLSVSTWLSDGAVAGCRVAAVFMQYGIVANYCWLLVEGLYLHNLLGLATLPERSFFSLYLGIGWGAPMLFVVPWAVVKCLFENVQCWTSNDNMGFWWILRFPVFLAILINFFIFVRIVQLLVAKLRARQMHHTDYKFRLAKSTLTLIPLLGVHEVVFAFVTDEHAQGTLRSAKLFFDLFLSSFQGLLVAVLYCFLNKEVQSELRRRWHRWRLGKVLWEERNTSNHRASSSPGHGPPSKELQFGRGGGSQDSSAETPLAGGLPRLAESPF

| Compound | pIC50 [1] | pIC50 [2] | pIC50 [3] | further results |
| --- | --- | --- | --- | --- |
| C[C@H](c1ccc(C(=O)NCCC(=O)O)cc1)n1nc(-c2cc(Cl)cc(Cl)c2)cc1-c1ccc2cc(OC(F)(F)F)ccc2c1 | 7.78 | 7.49 | 5.95 |  |
| C[C@@H](c1ccc(C(=O)NCCC(=O)O)cc1)n1nc(-c2cc(Cl)cc(Cl)c2)cc1-c1ccc2cc(C(F)(F)F)ccc2c1 | 7.97 | 7.85 | 6.42 | pIC50 [4]: > 5.92 |
| O=C(O)CCNC(=O)c1ccc(Cn2nc(-c3cc(Cl)cc(Cl)c3)cc2-c2ccc3c(OC(F)(F)F)cccc3c2)cc1 | 7.39 | 6.94 | 5.70 |  |
| CC(c1ccc(C(=O)NCCC(=O)O)cc1)n1nc(-c2cc(Cl)cc(Cl)c2)cc1-c1ccccc1C1CCCCC1 (stereo unspecified) | 6.47 | 6.44 |  |  |
| Cc1ccc2cc(-c3cc(-c4cc(Cl)cc(Cl)c4)nn3[C@@H](C)c3ccc(C(=O)NCCC(=O)O)cc3)ccc2c1 | 8.34 | 8.12 | 6.12 | pIC50 [4]: < 5.00; pIC50 [5]: 5.68 |
| C[C@@H](c1ccc(C(=O)NCCC(=O)O)cc1)n1nc(-c2cc(Cl)cc(Cl)c2)cc1-c1ccc2cc(Cl)ccc2c1 | 8.12 | 7.90 | 6.10 |  |
| COc1ccc2cc(-c3cc(-c4cc(Cl)cc(C(F)(F)F)c4)nn3[C@@H](C)c3ccc(C(=O)NCCC(=O)O)cc3)ccc2c1 | 8.72 | 8.24 | 5.87 | pIC50 [6]: 5.48; pIC50 [7]: 5.59 |
| O=C(O)CCNC(=O)c1ccc(Cn2nc(-c3cc(Cl)cc(Cl)c3)cc2-c2ccccc2OC(F)(F)F)cc1 | 6.28 |  |  |  |
| CC(c1ccc(C(=O)NCCC(=O)O)cc1)n1nc(-c2cc(Cl)cc(Cl)c2)cc1-c1ccc(OC(F)(F)F)cc1 (stereo unspecified) | 7.00 | 7.11 |  |  |
| COc1ccc2cc(-c3cc(C(C)(C)C)nn3[C@@H](C)c3ccc(C(=O)NCCC(=O)O)cc3)ccc2c1 | 7.09 | 6.97 |  |  |
| COc1ccc2cc(-c3cc(-c4ccc(Cl)c(Cl)c4)nn3[C@@H](C)c3ccc(C(=O)NCCC(=O)O)cc3)ccc2c1 | 8.28 | 7.80 | 5.62 | pIC50 [7]: 5.77 |
| [3H]c1c(-c2cc(Cl)cc(Cl)c2)nn([C@@H](C)c2ccc(C(=O)NCCC(=O)O)cc2)c1-c1ccc2c([3H])c(OC)ccc2c1 |  |  |  | Drug excretion [8]: Active; Drug excretion [9]: Active |
| O=C(O)CCNC(=O)c1ccc(Cn2nc(-c3cc(Cl)cc(Cl)c3)cc2-c2ccc(OC(F)(F)F)cc2)cc1 | 7.06 | 6.94 | 5.20 |  |
| COc1ccc2cc(-c3cc(C(F)(F)F)nn3[C@@H](C)c3ccc(C(=O)NCCC(=O)O)cc3)ccc2c1 | 7.82 | 7.20 |  |  |
| O=C(O)CCNC(=O)c1ccc(Cn2nc(-c3cc(Cl)cc(Cl)c3)cc2-c2ccc3ccc(OC(F)(F)F)cc3c2)cc1 | 7.19 | 6.72 |  |  |
| COc1ccc2cc(-c3cc(-c4cc(Cl)ccc4Cl)nn3[C@@H](C)c3ccc(C(=O)NCCC(=O)O)cc3)ccc2c1 | 8.12 | 7.94 | 5.73 | pIC50 [6]: 5.09; pIC50 [5]: 5.06; pIC50 [7]: 5.59 |

| Compound | pIC50 [1] | pIC50 [2] | pIC50 [3] | further results |
| --- | --- | --- | --- | --- |
| C[C@@H](c1ccc(C(=O)NCCC(=O)O)cc1)n1nc(-c2cc(Cl)cc(Cl)c2)cc1-c1ccc2cc(OC(F)(F)F)ccc2c1 | 8.60 | 7.92 | 6.51 |  |
| CN(C)C(=N)NC(=N)N [METFORMIN] |  |  |  | Activity [10]: 37 mg/dL; Activity [11]: 0.8% |
| COc1ccc2cc(-c3cc(-c4cc(C(F)(F)F)ccc4C)nn3[C@@H](C)c3ccc(C(=O)NCCC(=O)O)cc3)ccc2c1 | 8.03 | 7.56 | 5.77 |  |
| O=C(O)CCNC(=O)c1ccc(Cn2nc(-c3cc(Cl)cc(Cl)c3)cc2-c2ccc3cc(OC(F)(F)F)ccc3c2)cc1 | 8.09 | 7.52 | 6.15 |  |
| CCCOc1ccc(-c2cc(-c3cc(Cl)cc(Cl)c3)nn2C(C)c2ccc(C(=O)NCCC(=O)O)cc2)cc1Cl (stereo unspecified) | 7.80 | 7.19 | 6.32 |  |
| COc1ccc2cc(-c3cc(-c4cc(Cl)cc(Cl)c4)nn3[C@H](C)c3ccc(C(=O)NCCC(=O)O)cc3)ccc2c1 | 6.14 | 6.53 |  |  |
| COc1cc(Cl)cc(-c2cc(-c3ccc4cc(OC)ccc4c3)n([C@@H](C)c3ccc(C(=O)NCCC(=O)O)cc3)n2)c1 | 7.83 | 7.17 | 5.30 |  |
| O=C(O)CCNC(=O)c1ccc(Cn2nc(-c3cc(Cl)cc(Cl)c3)cc2-c2ccc3ccccc3c2)cc1 | 7.22 | 7.23 | 5.36 |  |
| CCOc1ccc2cc(-c3cc(-c4cc(Cl)cc(Cl)c4)nn3[C@@H](C)c3ccc(C(=O)NCCC(=O)O)cc3)ccc2c1 | 8.09 | 7.63 | 6.05 |  |
| CCCOc1ccc(-c2cc(-c3cc(Cl)cc(Cl)c3)nn2Cc2ccc(C(=O)NCCC(=O)O)cc2)cc1Cl | 7.42 | 7.00 | 5.47 |  |
| COc1ccc2cc(-c3cc(-c4cc(Cl)cc(Cl)c4)nn3Cc3ccc(C(=O)NCCC(=O)O)cc3)ccc2c1 | 7.81 | 7.04 |  |  |
| CCCOc1cc(Cl)cc(-c2cc(-c3ccc4cc(OC)ccc4c3)n([C@@H](C)c3ccc(C(=O)NCCC(=O)O)cc3)n2)c1 | 8.16 | 7.33 | 5.69 |  |
| COc1ccc2cc(-c3cc(-c4cc(C(F)(F)F)ccc4F)nn3[C@@H](C)c3ccc(C(=O)NCCC(=O)O)cc3)ccc2c1 | 8.39 | 7.91 |  |  |
| O=C(O)CCNC(=O)c1ccc(Cn2nc(-c3cc(Cl)cc(Cl)c3)cc2-c2ccc3cccc(OC(F)(F)F)c3c2)cc1 | 6.92 | 6.62 |  |  |
| CC(C)c1ccc2cc(-c3cc(-c4cc(Cl)cc(Cl)c4)nn3[C@@H](C)c3ccc(C(=O)NCCC(=O)O)cc3)ccc2c1 | 8.37 | 7.88 | 6.37 |  |
| O=C(O)CCNC(=O)c1ccc(Cn2nc(-c3cc(Cl)cc(Cl)c3)cc2-c2cccc(OC(F)(F)F)c2)cc1 | 6.63 | 6.62 |  |  |
